Measurements from article PMC11068522 (International Journal for Parasitology: Drugs and Drug …, 2024).
Like-named read-outs stand apart in the source and are kept apart here.

Key:
[1] = test system: intraerythrocytic stage P. falciparum (strain 3D7); test: In vitro antiplasmodial SYBR Green I-based fluorescence assay, 96 h, strain 3D7; type: cell-based, Plasmodium falciparum; conditions: for IC50: 96 h; for inhibition: 3D7, read-out: inhibition of parasite proliferation at the single (highest) concentration tested
How it was run: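 Synchronous ring-stage parasites in O+ erythrocytes, 0.5% parasitemia and 1% hematocrit, in RPMI 1640 with HEPES, Glutamax, 11 mM glucose, 200 μM hypoxanthine, gentamicin and 0.6% Albumax II. […] Frozen at −80 °C, then SYBR Safe lysis (20 mM Tris pH 7.5, EDTA, saponin, Triton X-100). Fluorescence as % of untreated control; IC50 from four-parameter fit, mean ± SEM, n = 3.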

[2] = test system: β-hematin formation; test: Detergent mediated β-hematin assay; type: biochemical; conditions: cell-free detergent mediated assay; Fig. S4
[3] = test system: [Na^+]cyt of isolated trophozoite-stage 3D7 parasites (PfATP4); test: Cytosolic Na+ measurements; type: cell-based, Plasmodium falciparum; conditions: isolated 3D7 trophozoites; 13i 1 μM and 10 μM, cipargamin 50 nM; final 85–90 min
How it was run: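 Saponin-freed trophozoite-stage 3D7 parasites loaded with SBFI, in 96-well plates at 37 °C in saline (125 mM NaCl, 5 mM KCl, 1 mM MgCl2, 20 mM glucose, 25 mM HEPES, pH 7.1). Controls: DMSO solvent (0.1–0.2% v/v) and a PfATP4-inhibitor positive control. Final [Na+]cyt averaged over 85–90 min of exposure. Three independent experiments on separate days, mean + SEM, Dunnett's test versus DMSO.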

[4] = Solubility in DMSO; type: physicochemical; conditions: other compounds dissolved to 200 mM; these dissolved to between 10 and 100 mM
[5] = Plasmodium falciparum, 3D7, 96 h, read-out: IC50 (P. falciparum proliferation), strain 3D7

SMILES	IC50 [1, 5]	inhibition ([1]; Plasmodium falciparum)	other results
COc1cc(C)ccc1NC(=O)c1nccc2ccccc12.Cl [Compound 12j]	–	–	reduction of antiplasmodial activity relative to 12a ([1]; compared with isoquinoline carboxamide 12a, strain 3D7): about 2 fold; IC50 ([1]; read-out: IC50 (P. falciparum proliferation), strain 3D7): 136 µM
COc1cc(C)ccc1NC(=S)c1ccc2ccccc2c1 [Compound 13b]	23 µM	> 50%	effect on β-hematin formation [2]: none
S=C(Nc1ccccc1)c1nccc2ccccc12 [Compound 13d]	–	< 50%	–
COc1cc(C)ccc1NC(=O)c1cnc2ccccc2c1 [Compound 12c]	62 µM	–	–
S=C(Nc1ccccc1)c1cccnc1 [Compound 13h]	–	< 50%	–
C[C@H]1Cc2c([nH]c3cc(Cl)c(F)cc23)[C@@]2(N1)C(=O)Nc1ccc(Cl)cc12 [cipargamin]	–	–	effect on [Na^+]cyt [3]: significant increase
COc1cc(C)ccc1NC(=S)c1cnc2ccccc2c1 [Compound 13c]	61 µM	> 50%	solubility in DMSO [4]: lower solubility
COc1cc(C)ccc1NC(=O)c1nccc2ccccc12 [Compound 12a]	69 µM	–	solubility in DMSO [4]: lower solubility
CCN(CC)CCCC(C)Nc1ccnc2cc(Cl)ccc12 (stereo not shown) [chloroquine, Chloroquine, reference compound]	–	–	effect on β-hematin formation [2]: inhibited
COc1cc(C)ccc1NC(=S)c1nccc2ccccc12 [Compound 13a]	–	< 50%	inhibition of proliferation of P. falciparum ([1]; at concentrations up to 200 μM, strain 3D7): ≤ 50%
COc1cc(C)ccc1NC(=O)c1ccc2ccccc2c1 [Compound 12b]	38 µM	–	effect on β-hematin formation [2]: none
